Activity calls are given as the source filed them. The rule behind the calls is not given here.
What was measured:
Type in all cases: cell-based
HEK293 [1] = test: Inhibition of wild-type human SLACK expressed in HEK293 cells assessed as efficacy at 30 uM by thallium flux assay relative to control
How it was run: (§1)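 Stable monoclonal HEK293 lines (WT or A934T SLACK) plated 20,000 cells/well; loaded 1 h at room temperature with Thallo-AM dye, 1.25 mM probenecid, masking dye, 0.3% Pluronic F-127 in buffer with 2.7 mM RbCl, pH 7.3. Compound preincubated 120 s, then Tl2SO4 stimulus (2.5 mM); fluorescence read 120 s. Concentration–response 1.5 nM–30 μM in half-log steps, ≥3 replicate wells.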

[2] = (§2) Inhibition of wild-type human SLACK expressed in HEK293 cells by thallium flux assay; how it was run: as §1
CHO = test: Inhibition of wild-type human SLACK expressed in CHO cells assessed as efficacy at 30 uM by whole cell voltage clamp electrophysiology assay; details: Cricetulus griseus
[3] = Inhibition of wild-type human SLACK expressed in CHO cells by whole cell voltage clamp electrophysiology assay; details: Cricetulus griseus
How it was run: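 Automated whole-cell patch clamp at room temperature. External (mM): NaCl 105, KCl 4, MgCl2 1, CaCl2 5, HEPES 10, NMDG-Cl 40, pH 7.4. Internal: NaCl 70, KF 70, KCl 10, EGTA 5, HEPES 5, pH 7.2. Concentrations 0.125–30 μM in half-log steps, ≥3 cells per series.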

HEK293 [4] = test: as §2; how it was run: as §1

Row | IC50 [2] | IC50 [3] | SMILES | Efficacy (HEK293 [1]) | Efficacy (CHO) | inhibition (HEK293 [4])
1 | > 10 µM |  | CCOc1ccccc1S(=O)(=O)N1CC[C@H](c2nc(-c3ccc(F)cc3)no2)C1 | 63% |  | 
2 | 6.9 µM |  | CCOc1ccccc1S(=O)(=O)N1CC(c2nc(-c3cccs3)no2)C1 | 99% |  | 
3 | 7.2 µM |  | CCOc1ccccc1S(=O)(=O)N1CC(c2nc(-c3ccc(Cl)cc3F)no2)C1 | 99% |  | 
4 | > 10 µM |  | CCOc1ccccc1S(=O)(=O)N1CC[C@@H](c2nc(-c3ccc(F)cc3)no2)C1 | 31% |  | 
5 | 6.5 µM |  | CCOc1ccccc1S(=O)(=O)N1CC(c2nc(-c3ccc(F)cc3F)no2)C1 | 93% |  | 

Further lines, the molecule ahead of its results:

Row | SMILES | IC50 [2] | IC50 [3] | Efficacy (HEK293 [1]) | Efficacy (CHO) | inhibition (HEK293 [4])
6 | CCOc1ccccc1S(=O)(=O)N1CC(c2nc(-c3ccc(C(F)(F)F)cc3)no2)C1 | 3.8 µM |  | 95% |  | 
7 | COc1ccc(Cl)cc1NC(=O)CN1CCN(S(=O)(=O)N2CCC(C)CC2)CC1 |  | 2.28 µM |  | 95% | 
8 | COc1cccc(S(=O)(=O)N2CC(c3nc(-c4ccsc4)no3)C2)c1 |  |  | inactive |  | inactive
9 | CCCOc1ccccc1S(=O)(=O)N1CC(c2nc(-c3ccsc3)no2)C1 | 2.6 µM |  | 87% |  | 
10 | CCOc1ccccc1S(=O)(=O)N1CC(c2nc(-c3nccs3)no2)C1 |  |  | inactive |  | inactive
11 | Cc1ccc(S(=O)(=O)N2CC(c3nc(-c4ccsc4)no3)C2)cc1 |  |  | inactive |  | inactive
12 | O=S(=O)(c1ccc(Cl)cc1)N1CC(c2nc(-c3ccsc3)no2)C1 |  |  | inactive |  | inactive
13 | CCOc1ccccc1S(=O)(=O)N1CC(c2nc(-c3cnsc3)no2)C1 | 6.6 µM |  | 106% |  | 

Reference: ChEMBL document CHEMBL5390224, “Design, synthesis, and biological evaluation of a novel series of 1,2,4-oxadiazole inhibitors of SLACK potassium channels: Identification of in vitro tool VU0935685” (Bioorg Med Chem, 2023)
